KCC2 mod: modulators of human KCC2 chloride dependent transport. B-score of Tl+ flux slope (higher = more flux/activation; lower = inhibition) at 10 µM. Q9H2X9. actives 2.2% (n = 190,000). KCC2 cells, thallium flux FluoZin-2 fluorescence;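 active means thallium flux slope and its plate-corrected score both differing from the plate sample mean at a set confidence after two filtering rounds, in either direction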;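 further: slope of fluorescence scaled to starting intensity during 10 to 20 s after thallium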
ROMK mod: modulators of human ROMK potassium channel | P48048 | Tet-inducible ROMK, thallium flux fluorescence; actives lie on both sides | B-score at 10 µM | actives 2% (n = 130,000);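 active means signal ratio slope over the read window, or its plate-corrected B-score, at least 3 SD from the plate mean, either direction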;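 further: B-score of the F/F0 ratio slope over 7 to 12 s after thallium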
Target sequence (P48048 whole entry, looked up): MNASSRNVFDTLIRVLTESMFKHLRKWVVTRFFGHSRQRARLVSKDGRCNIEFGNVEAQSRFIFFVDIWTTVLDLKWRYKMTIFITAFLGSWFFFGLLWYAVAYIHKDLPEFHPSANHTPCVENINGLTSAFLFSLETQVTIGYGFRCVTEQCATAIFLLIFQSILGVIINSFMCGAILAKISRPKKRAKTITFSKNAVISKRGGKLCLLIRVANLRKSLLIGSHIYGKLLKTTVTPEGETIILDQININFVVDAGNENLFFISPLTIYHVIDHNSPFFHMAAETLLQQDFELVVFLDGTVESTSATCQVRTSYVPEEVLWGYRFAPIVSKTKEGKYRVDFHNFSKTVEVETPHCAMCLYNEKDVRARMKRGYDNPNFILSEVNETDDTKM
Diaph act CS: counter-screen for diaphorase-based assays: diaphorase activators and chemical reducers; Diaphorase/resazurin coupled assay, resorufin fluorescence, 16 min; hits give high values; 1 = vehicle wells, 0 = NADH-free wells; activation factor at 20 µM; actives 0.005% (n = 190,000);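 active means diaphorase activity raised at least twofold by the compound at 20 µM; inactive means activation factor below 2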
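System – purified diaphorase enzyme from Clostridium kluyveri · Input – enzyme 0.07 U/mL final · Also added – final NADH 0.114 mM, resazurin 0.1 mM · Measured by – fluorescence of resorufin, 544 nm excitation, 590 nm emission · Timing – 16 min enzyme reaction, ambient temperature · Measure – resorufin increase flagging diaphorase activators or reducers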
WT yeast gro inh: growth inhibition of WT yeast, mitochondrial fusion screen; mitochondrial fusion phenotypic screen, WT strain; inhibition, % at 10 µM; actives 2.1% (n = 190,000); in the data active means inhibition above about 58%; tested in S. cerevisiae
L major viab: reduces viability of Leishmania major promastigotes; resazurin fluorescence viability; actives 9% (n = 200,000); AID 1063; inhibition, % at 10 µM; in the data active means inhibition above about 50%;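 further: promastigotes grown with compound for 44 hours at 28 °C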
Diaph inh CS: inhibits diaphorase or chemically oxidizes, flagging diaphorase assay artifacts | inhibition, % at 20 µM | actives 0.69% (n = 190,000) | diaphorase resazurin-to-resorufin fluorescence, NADH, 16 min; bacterial (C. kluyveri) enzyme, not human;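 active means primary screen inhibition at 20 µM above a set limit, cut at about 50% in these data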;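 further: plate controls were DMSO with full reaction for no effect and wells lacking NADH for full effect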
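Assay system: diaphorase enzyme from Clostridium kluyveri. Quantity: enzyme working solution with 0.14 U/mL diaphorase. Schedule: reaction incubation of 16 min at room temperature. Technique: resorufin fluorescence, excitation 544 nm, emission 590 nm. Controls: No-NADH positive control and DMSO neutral control.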
* = called active by the depositor; . = no result given. Most compounds without a hit are left out; they make up all but 12% or so of the library.

SMILES | KCC2 mod | ROMK mod | Diaph act CS | WT yeast gro inh | L major viab | Diaph inh CS
CCN(Cc1ccccc1)C(c1cccs1)c1nnnn1C1CCCCC1 (stereo not given) | 1.44 | . | 1 | 75.3* | 31.2 | 4.9
Cc1occc1-c1nnc(SCC(=O)Nc2ccccc2)n1C(C)c1ccccc1 (stereo not given) | -0.713 | -0.204 | 0.8 | 12.8 | 36.3 | 23.4
CCCC(=O)N(CCN(C(=O)CCC)c1ccccc1)c1ccccc1 | 0.0152 | -0.233 | 0.9 | -4.9 | -1.8 | 8.2
CC(C)c1ccccc1NC(=O)CCc1nc2ccccc2s1 | 0.533 | 0.527 | 0.8 | -3.5 | -0.2 | 16.4
Oc1c(CN2CCCCC2)cc(Br)c2cccnc12 | . | 0.265 | 0.4 | 42.0 | 100.5* | 57.2*
COC(=O)c1c(C)nn(-c2ccc(F)c(Cl)c2)c1-c1cc(C)on1 | -1.5 | . | . | . | . | .
CCOc1ccc(C=Nc2cccc3ncccc23)cc1 | -0.796 | -0.243 | 0.5 | -7.5 | 12.4 | 51.2*
CCS(=O)(=O)N1CCC(C(=O)N2CCc3ccccc3C2)CC1 | . | 0.75 | 0.8 | -5.7 | -3.7 | 15.7
CCCCOc1c(Br)cc(/C=N/O)cc1OCC | 0.0252 | -0.859 | 0.8 | 69.0* | 11.4 | 23.0
Cc1cc(C)cc(NC(=S)NC2CC3CCCC(C2)N3C2CC2)c1 (stereo not given) | -1.03 | -0.422 | 0.9 | -2.8 | 55.0* | 8.6
Cc1cccc(NC(=O)NC2CC3CCC(C2)N3Cc2ccco2)c1 (stereo not given) | . | -0.214 | 1 | -17.8 | 8.4 | 1.5
O=C(NCc1cccnc1)c1ccc(Br)s1 | 0.262 | . | . | . | . | .
C=CCc1cc(Cl)ccc1OCCOCCNCCOC | 0.455 | -0.196 | 0.9 | -1.7 | 99.4* | 14.9
COC(=O)c1ccc(/C=C(\C#N)c2nc3ccccc3s2)cc1 | 0.579 | . | 0.8 | 83.8* | -6.5 | 24.2
COc1ccc(C(=O)/C=C/c2ccc(OC)c(O)c2)c(F)c1 | -0.843 | . | 0.6 | -12.1 | 82.1* | 41.0
CC(=O)/C(=C/Nc1ccc(Oc2ccccc2)cc1)c1ccccc1 | . | . | 0.9 | 60.6* | -5.7 | 5.9
CN1CCN(c2nc3c(c(=O)n(C)c(=O)n3C)n2Cc2cccc3ccccc23)CC1 | 0.0553 | -0.144 | 1 | -41.4 | 19.5 | 3.0
CCNc1ccc2noc3c2c1C(=O)c1ccccc1-3 | -1.33 | . | 0.6 | 45.6 | 9.3 | 35.8
COc1cc(OC)c(-c2nn3c(-c4ccco4)nnc3s2)cc1OC | -2.46 | . | 0.8 | 4.2 | 82.3* | 23.5
Cc1ccc(NC(=O)C(NC2CCCc3ccccc32)c2ccccc2)cc1Cl (stereo not given) | -0.296 | 0.0499 | 0.9 | 33.0 | 58.3* | 7.5
CN(C)c1nc(SCc2ccccc2Cl)nc2c1CCCC2 | . | . | 0.9 | 75.8 | 2.0 | 14.8
CCOc1ccc(Oc2c(/C=N/NC(=O)C3CC3)c(C)nn2-c2ccccc2)cc1 | -0.939 | -0.0861 | 1 | 5.9 | 22.0 | 0.7
CCOc1ccc2[nH]c3c(=O)n(CCc4ccc(OC)cc4)cnc3c2c1 | -0.0356 | . | . | . | . | .
CC1(C)CC2CC(C)(CN2C(=S)NC(=O)c2ccccc2Cl)C1 (stereo not given) | 54.5* | . | 0.8 | 43.4 | -1.5 | 19.6
Cc1cccc(C(=O)N2CCc3cc(-c4nc(NC(=O)Cn5nnc6ccccc6c5=O)sc4C)ccc32)c1 | -0.546 | . | 1 | -16.6 | 8.0 | -1.1
CC(C)N(Cc1nc(-c2ccccc2)no1)C(=O)C(Cl)(Cl)Cl | -0.025 | 0.478 | 0.9 | 72.1* | 12.6 | 8.5
O=c1cc(Nc2ccc3c(c2)OCO3)[nH]c(=O)n1-c1ccc(Br)cc1 | -1.07 | . | 0.8 | 0.9 | 99.2* | 15.5
Cc1nn(CC(=O)NCc2ccccc2)c(=O)c2ccccc12 | 1.14 | . | 0.8 | -0.9 | -2.4 | 17.2
CCC(C)(C)n1nnnc1C(c1ccc2ncccc2c1)N1CCN(Cc2ccc3c(c2)OCO3)CC1 (stereo not given) | . | . | 0.9 | -4.1 | 99.2* | 8.7

Screening data from PubChem.
